Values after ≈ are worked out from the molar mass of the structure shown.

For orientation: MIC means the lowest concentration that inhibits growth of the organism.

Type in all cases: functional
Assay [1] relates to Candida albicans. Briefly: Antimicrobial activity against azole-susceptible Candida albicans isolate CA14 after 48 hrs by broth microdilution method. Particulars: isolate CA14, 48 h. In outline: (§1)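 CLSI M27-A2 broth microdilution was run in RPMI 1640 (pH 7.0, 2% dextrose, 0.165 M MOPS). Inoculum was 2.5 × 10^3 CFU/ml, incubated 35°C for 48 h without shaking. Plates were read visually (0–5 scale) and at OD 492 nm. MIC80 = lowest concentration giving an 80% absorbance decrease vs drug-free control. Triplicate.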
In general terms: In broth dilution the organism is exposed to a series of concentrations in liquid medium.

For assay [2], the system named is Candida albicans. As to the kind of experiment: Antimicrobial activity against azole-resistant Candida albicans isolate CA10 assessed as growth at 128 ug/ml cotreated with 0.008 ug/ml calcineurin signaling inhibitor Tacrolimus after 48 hrs by microdilution checkboard technique relative to control. Also on record: scale not given: the % may be the effect or the level left. In short, it runs like this:
(§2)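 Checkerboard microdilution in MOPS-buffered RPMI 1640 (pH 7.0, 2% dextrose). Final ranges: azole 0.125–128 μg/ml (FLC) or 0.008–8 μg/ml (ITR, VRC), tacrolimus 0.002–0.125 μg/ml; solvent 1% in single-drug wells. Inoculum 2.5 × 10^3 CFU/ml, 35°C, 48 h. Growth % = background-subtracted OD492 of each well / drug-free well. Triplicate on different days.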

Assay [3] deals with Candida albicans. Briefly: Antimicrobial activity against azole-susceptible Candida albicans isolate CA14 co-treated with calcineurin signaling inhibitor tacrolimus after 48 hrs by microdilution checkerboard technique. Particulars: isolate CA14, 48 h. In short, it runs like this: (§3)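 Checkerboard microdilution in MOPS-buffered RPMI 1640 (pH 7.0, 2% dextrose) with 2.5 × 10^3 CFU/ml for 48 h at 35°C. Final FK506 was 0.002–0.125 μg/ml. Azole finals were FLC 0.125–128 μg/ml, and ITR and VRC 0.008–8 μg/ml. MIC80 is an 80% OD492 decrease vs drug-free control. Interaction was scored by FICI (synergy ≤0.5, antagonism >4) and by ΔE from triplicates.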

For assay [4], the system named is Candida albicans. As to the kind of experiment: Antimicrobial activity against azole-resistant Candida albicans isolate CA10 assessed as growth at 32 ug/ml co-treated with 0.008 ug/ml calcineurin signaling inhibitor tacrolimus after 48 hrs by microdilution checkboard technique relative to control. Details: scale not given: the % may be the effect or the level left. In short, it runs like this:
(§4)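 CA10 in RPMI 1640 with 2% dextrose and 0.165 M MOPS, pH 7.0. Checkerboard used twofold dilutions, with azole alone in row H and the drug-free growth control in well H1. Final inoculum was 2.5 × 10^3 CFU/ml, incubated 35°C for 48 h, with OD read at 492 nm. Growth % = background-subtracted well OD / drug-free well OD. Run in triplicate on different days.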

For assay [5], the system named is Candida albicans. Briefly: Antimicrobial activity against azole-resistant Candida albicans isolate CA10 assessed as growth at 16 ug/ml co-treated with 0.016 ug/ml calcineurin signaling inhibitor tacrolimus after 48 hrs by microdilution checkboard technique relative to control. Details: scale not given: the % may be the effect or the level left. In outline:
as §2

Assay [6] relates to Candida albicans. As to the kind of experiment: Antimicrobial activity against azole-resistant Candida albicans isolate CA10 assessed as growth at 8 ug/ml co-treated with 0.004 ug/ml calcineurin signaling inhibitor tacrolimus after 48 hrs by microdilution checkboard technique relative to control. Details: scale not given: the % may be the effect or the level left. In short, it runs like this: as §4

The test system of assay [7] is Candida albicans. As to the kind of experiment: Antimicrobial activity against azole-resistant Candida albicans isolate CA10 assessed as growth at 2 ug/ml after 48 hrs by microdilution checkerboard technique relative to control. In outline: as §2
Assay [8] deals with Candida albicans. Briefly: Antimicrobial activity against azole-resistant Candida albicans isolate CA10 assessed as growth at 0.125 ug/ml after 48 hrs by microdilution checkerboard technique relative to control. In outline:
as §2

The subject of assay [9] is Candida albicans. Briefly: Antimicrobial activity against azole-resistant Candida albicans isolate CA10 assessed as growth at 0.25 ug/ml after 48 hrs by microdilution checkerboard technique relative to control. In outline: (§5)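 Checkerboard microdilution in RPMI 1640 (pH 7.0, 2% dextrose, 0.165 M MOPS). Azole dilutions run along columns and FK506 along rows, at 4× final concentration. Final inoculum 2.5 × 10^3 CFU/ml from Sabouraud-subcultured cells. Incubated 35°C for 48 h; OD read at 492 nm. Background from microorganism-free plates subtracted. Growth % = well OD / drug-free well OD. Triplicate on different days, values averaged.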

The test system of assay [10] is Candida albicans. Briefly: Antimicrobial activity against azole-susceptible Candida albicans isolate CA5 after 48 hrs by broth microdilution method. Particulars: isolate CA5, 48 h. In short, it runs like this:
as §1

The subject of assay [11] is Candida albicans. As to the kind of experiment: Antimicrobial activity against azole-resistant Candida albicans isolate CA10 assessed as growth at 64 ug/ml cotreated with 0.004 ug/ml calcineurin signaling inhibitor Tacrolimus after 48 hrs by microdilution checkboard technique relative to control. Details: scale not given: the % may be the effect or the level left. In outline:
as §4

Assay [12] has as its system Candida albicans. Briefly: Antimicrobial activity against azole-resistant Candida albicans isolate CA10 assessed as growth at 64 ug/ml co-treated with 0.031 ug/ml calcineurin signaling inhibitor tacrolimus after 48 hrs by microdilution checkboard technique relative to control. Details: scale not given: the % may be the effect or the level left. In short, it runs like this:
as §5

For assay [13], the system named is Candida albicans. Briefly: Antimicrobial activity against azole-resistant Candida albicans isolate CA137 cotreated with calcineurin signaling inhibitor Tacrolimus after 48 hrs by microdilution checkerboard technique. Particulars: isolate CA137, 48 h. In short, it runs like this:
as §3

In assay [14] the test system is Candida albicans. As to the kind of experiment: Antimicrobial activity against azole-resistant Candida albicans isolate CA10 assessed as growth at 2 ug/ml cotreated with 0.004 ug/ml calcineurin signaling inhibitor tacrolimus after 48 hrs by microdilution checkerboard technique relative to control. Also on record: scale not given: the % may be the effect or the level left. In outline:
as §2

For assay [15], the system named is Candida albicans. As to the kind of experiment: Antimicrobial activity against azole-resistant Candida albicans isolate CA10 assessed as growth at 2 ug/ml cotreated with 0.125 ug/ml calcineurin signaling inhibitor tacrolimus after 48 hrs by microdilution checkerboard technique relative to control. Details: scale not given: the % may be the effect or the level left. In short, it runs like this:
as §2

Assay [16] deals with Candida albicans. As to the kind of experiment: Antimicrobial activity against azole-susceptible Candida albicans isolate CA12 after 48 hrs by broth microdilution method. Particulars: isolate CA12, 48 h. In short, it runs like this: as §1
Assay [17] concerns Candida albicans. Briefly: Antimicrobial activity against azole-resistant Candida albicans isolate CA10 assessed as growth at 32 ug/ml co-treated with 0.004 ug/ml calcineurin signaling inhibitor tacrolimus after 48 hrs by microdilution checkboard technique relative to control. Also on record: scale not given: the % may be the effect or the level left. In outline: as §2
For assay [18], the system named is Candida albicans. As to the kind of experiment: Antimicrobial activity against azole-resistant Candida albicans isolate CA10 assessed as growth at 8 ug/ml cotreated with 0.031 ug/ml calcineurin signaling inhibitor tacrolimus after 48 hrs by microdilution checkerboard technique relative to control. Also on record: scale not given: the % may be the effect or the level left. In outline: as §5

Assay [19] relates to Candida albicans. Briefly: Antimicrobial activity against azole-resistant Candida albicans isolate CA10 assessed as growth at 64 ug/ml cotreated with 0.063 ug/ml calcineurin signaling inhibitor Tacrolimus after 48 hrs by microdilution checkboard technique relative to control. Details: scale not given: the % may be the effect or the level left. In outline: as §4
Assay [20] deals with Candida albicans. As to the kind of experiment: Antimicrobial activity against azole-resistant Candida albicans isolate CA15 cotreated with calcineurin signaling inhibitor Tacrolimus after 48 hrs by microdilution checkerboard technique. Particulars: isolate CA15, 48 h. In short, it runs like this:
as §3

The subject of assay [21] is Candida albicans. As to the kind of experiment: Antimicrobial activity against azole-resistant Candida albicans isolate CA10 assessed as growth at 128 ug/ml cotreated with 0.016 ug/ml calcineurin signaling inhibitor tacrolimus after 48 hrs by microdilution checkerboard technique relative to control. Details: scale not given: the % may be the effect or the level left. In short, it runs like this: as §2

Assay [22] deals with Candida albicans. Briefly: Antimicrobial activity against azole-resistant Candida albicans isolate CA15 after 48 hrs by broth microdilution method. Particulars: isolate CA15, 48 h. In short, it runs like this:
as §1

The test system of assay [23] is Candida albicans. As to the kind of experiment: Antimicrobial activity against azole-resistant Candida albicans isolate CA10 assessed as growth at 32 ug/ml cotreated with 0.016 ug/ml calcineurin signaling inhibitor Tacrolimus after 48 hrs by microdilution checkboard technique relative to control. Details: scale not given: the % may be the effect or the level left. In short, it runs like this:
as §4

In assay [24] the test system is Candida albicans. As to the kind of experiment: Antimicrobial activity against azole-resistant Candida albicans isolate CA10 assessed as growth at 2 ug/ml co-treated with 0.031 ug/ml calcineurin signaling inhibitor tacrolimus after 48 hrs by microdilution checkboard technique relative to control. Details: scale not given: the % may be the effect or the level left. In outline:
as §5

As for `OC(Cn1cncn1)(Cn1cncn1)c1ccc(F)cc1F` [FLUCONAZOLE], the MIC against Candida albicans [1] worked out at 0.5 µg/mL (≈ 1.63 µM); in the assay on Candida albicans [3], 0.25 µg/mL; against Candida albicans [10], 0.25 µg/mL (≈ 0.816 µM); in the assay on Candida albicans [13], 0.5 µg/mL; against Candida albicans [16], 4 µg/mL (≈ 13.1 µM); in the assay with Candida albicans [20] it was 0.5 µg/mL. The compound further registered an MIC in the assay with Candida albicans [22] of 128 µg/mL (≈ 418 µM). The Activity with Candida albicans [2] stood at 39%; with Candida albicans [4], 25%; with Candida albicans [5], 19%; in the assay on Candida albicans [6] it was 34%; in the assay with Candida albicans [7], 54%; in the assay on Candida albicans [8], 75%. Further, the Activity stood at 63% in the assay on Candida albicans [9]; 27% with Candida albicans [11]; 13% in the assay on Candida albicans [12]; 32% in the assay with Candida albicans [14]; 12% in the assay with Candida albicans [15]; 30% in the assay on Candida albicans [17]. The Activity with Candida albicans [18] came to 18%; with Candida albicans [19] it was 0%; with Candida albicans [21], 18%; in the assay on Candida albicans [23] it was 18%; in the assay on Candida albicans [24], 12%.

The values are drawn from ChEMBL document CHEMBL1151472, “In vitro interactions between tacrolimus and azoles against Candida albicans determined by different methods” (2008).
